Among the data in ChEMBL document CHEMBL1128292, “Discovery of a novel series of orally active non-peptide endothelin-A (ETA) receptor-selective antagonists” (J Med Chem, 1995) are IC50 values, retold here.

Experiment [1] concerns the target T1, Endothelin receptor type B (Rattus norvegicus, UniProt P21451).
T1 sequence (P21451 whole entry): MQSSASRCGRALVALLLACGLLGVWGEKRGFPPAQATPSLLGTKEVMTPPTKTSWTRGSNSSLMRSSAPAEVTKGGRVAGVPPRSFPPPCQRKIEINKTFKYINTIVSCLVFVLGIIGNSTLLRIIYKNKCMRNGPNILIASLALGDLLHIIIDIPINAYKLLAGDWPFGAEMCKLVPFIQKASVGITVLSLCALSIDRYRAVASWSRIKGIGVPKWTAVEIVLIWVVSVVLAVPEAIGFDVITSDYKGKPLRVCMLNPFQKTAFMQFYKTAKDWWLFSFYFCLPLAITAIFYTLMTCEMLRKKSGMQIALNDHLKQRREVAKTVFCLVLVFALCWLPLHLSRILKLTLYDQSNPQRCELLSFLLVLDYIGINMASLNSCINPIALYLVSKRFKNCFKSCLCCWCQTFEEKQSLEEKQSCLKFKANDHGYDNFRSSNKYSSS
The experiment in a line: Tested for antagonistic activity against Endothelin B receptor in the rat cerebellum. In kind it is functional, tissue-based.

Experiment [2] concerns the target T2, Endothelin receptor type B (Homo sapiens, UniProt P24530).
T2 sequence (P24530 whole entry): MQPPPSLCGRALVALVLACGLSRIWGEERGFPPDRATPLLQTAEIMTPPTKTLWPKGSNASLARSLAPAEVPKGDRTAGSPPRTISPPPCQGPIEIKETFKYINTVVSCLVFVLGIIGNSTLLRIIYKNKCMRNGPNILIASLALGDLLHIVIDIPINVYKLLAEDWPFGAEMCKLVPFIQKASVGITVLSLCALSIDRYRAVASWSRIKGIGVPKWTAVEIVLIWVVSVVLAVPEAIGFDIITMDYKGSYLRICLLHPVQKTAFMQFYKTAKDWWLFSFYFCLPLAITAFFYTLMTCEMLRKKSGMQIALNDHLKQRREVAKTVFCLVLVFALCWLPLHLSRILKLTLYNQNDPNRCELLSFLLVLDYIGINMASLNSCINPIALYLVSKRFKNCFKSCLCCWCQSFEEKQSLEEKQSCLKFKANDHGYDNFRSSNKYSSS
The experiment in a line: Tested for antagonistic activity against Endothelin B receptor in the humans (CHO expressed). In kind it is functional. Put shortly:
(§1)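 Membranes from cultured CHO-K1 cells expressing cloned human ETB receptor, incubated with [125I]ET-3 alone or with increasing unlabelled ligand concentrations, 37 °C, 2 h. Filtration separated bound from free ligand; gamma counting. Nonspecific binding measured with 100 nM unlabelled ET-3. One-site nonlinear least-squares fit of specific binding. IC50 from single competition experiments, triplicate points.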

Another experiment deals with T3, Endothelin-1 receptor (Homo sapiens, UniProt P25101).
T3 sequence (P25101 whole entry): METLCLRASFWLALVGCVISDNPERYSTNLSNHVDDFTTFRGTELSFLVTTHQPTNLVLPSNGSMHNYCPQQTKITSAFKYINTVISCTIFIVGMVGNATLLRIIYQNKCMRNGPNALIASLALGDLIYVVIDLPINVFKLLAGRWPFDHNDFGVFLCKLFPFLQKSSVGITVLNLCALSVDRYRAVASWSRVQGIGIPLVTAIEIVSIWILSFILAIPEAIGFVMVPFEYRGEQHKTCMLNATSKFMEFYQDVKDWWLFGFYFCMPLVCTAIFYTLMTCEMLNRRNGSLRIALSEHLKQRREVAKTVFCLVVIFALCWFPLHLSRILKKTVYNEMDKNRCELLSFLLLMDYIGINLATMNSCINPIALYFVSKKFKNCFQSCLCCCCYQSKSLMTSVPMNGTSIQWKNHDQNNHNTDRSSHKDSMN
The experiment in a line: Antagonistic activity against human Endothelin A receptor expressed in LtK. In kind it is functional.

Experiment [3] concerns the target T2, Endothelin receptor type B. The experiment in a line: Tested for antagonistic activity against Endothelin B receptor in human (CHO expressed). In kind it is functional. Put shortly:
as §1

Turning to `COc1ccc(C2(O)OC(=O)C(c3ccc4c(c3)OCO4)=C2Cc2ccc(C)cc2)cc1` (stereo unspecified), the values for the IC50 (in experiment [1]; in experiment [2]; against Endothelin-1 receptor) were 4500 nM, 390 nM and 51 nM, respectively.
Regarding `COc1ccc(C2(O)OC(=O)C(c3ccc4c(c3)OCO4)=C2Cc2ccccc2)cc1C` (stereo unspecified), the IC50 came out at 1750 nM in experiment [2] and 12 nM on Endothelin-1 receptor.
Turning to `COc1ccc(CC2=C(c3ccc(Cl)cc3)C(=O)OC2(O)c2ccc(OC)cc2)cc1` (stereo unspecified), the IC50 in experiment [2] is greater than 2500 nM.
On the same count and under the same terms, the result for `COc1ccc(C2(O)OC(=O)C(c3ccc4c(c3)OCO4)=C2Cc2ccc(Cl)cc2)cc1` (stereo unspecified) reads greater than 2500 nM; that for `COc1ccc(CC2=C(c3ccccc3)C(=O)OC2(O)c2ccc(OC)cc2)cc1` (stereo unspecified), greater than 2500 nM.
Regarding `COc1ccc(C2(O)OC(=O)C(c3ccc4c(c3)OCO4)=C2Cc2ccc(OC)c(C)c2)cc1` (stereo unspecified), the IC50 in experiment [2] amounted to 1140 nM; on Endothelin-1 receptor, 2.4 nM.
Compound `COc1ccc(CC2=C(c3ccc(C)cc3)C(=O)OC2(O)c2ccc(OC)cc2)cc1` (stereo unspecified) came in with an IC50 in experiment [2] greater than 2700 nM.
In the case of `COc1ccc(CC2=C(c3ccc(Cl)c(Cl)c3)C(=O)OC2(O)c2ccc(OC)cc2)cc1` (stereo unspecified), the values for the IC50 (in experiment [2]; against Endothelin-1 receptor) were greater than 2500 nM and 170 nM, respectively.
For the compound `COc1ccc(CC2=C(c3ccc4c(c3)OCO4)C(=O)OC2(O)c2ccc(OC)cc2)cc1` (stereo unspecified), the IC50 in experiment [2] was 1550 nM.
For the compound `O=C1OC(O)(c2ccccc2)C(Cc2ccccc2)=C1c1ccc2c(c1)OCO2` (stereo unspecified), the IC50 was 22000 nM in experiment [1] and 30000 nM in experiment [3].
Turning to `COc1ccc(CC2=C(c3ccc(OC)cc3)C(=O)OC2(O)c2ccc(OC)cc2)cc1` (stereo unspecified), the IC50 in experiment [2] was greater than 2500 nM.
On to `O=C1OC(O)(c2ccc(Cl)cc2)C(Cc2ccccc2)=C1c1ccc2c(c1)OCO2` (stereo unspecified), for which the half-inhibitory concentration (IC50) came to 5200 nM in experiment [1] and 27000 nM in experiment [2].
On to `Cc1ccc(C2(O)OC(=O)C(c3ccc4c(c3)OCO4)=C2Cc2ccccc2)cc1` (stereo unspecified), for which the IC50 was 4500 nM in experiment [1] and greater than 25000 nM in experiment [3].
In turn, `O=C1OC(O)(c2ccc(Cl)c(Cl)c2)C(Cc2ccccc2)=C1c1ccc2c(c1)OCO2` (stereo unspecified) had a concentration for half-maximal inhibition (IC50) in experiment [2] greater than 25000 nM.
For the compound `COc1ccc(C2(O)OC(=O)C(c3ccc4c(c3)OCO4)=C2Cc2ccccc2)cc1` (stereo unspecified) [PD-155080], the values for the IC50 in experiment [1] and in experiment [3] were 500 nM and 4550 nM, respectively.
Consider `COc1ccc(C(=O)/C(Cc2cc(OC)c(OC)c(OC)c2)=C(\C(=O)O)c2ccc3c(c2)OCO3)cc1` [PD-156707 SODIUM], for which the half-inhibitory concentration (IC50) in experiment [2] was 417 nM; against Endothelin-1 receptor it was 0.31 nM.

The term IC50 denotes the concentration at which inhibition is half-maximal. Low values mean greater potency, high ones weaker potency.
